Experimental data of several laboratories.
Compare with care: the assays were run in different laboratories.
Target: Serine/threonine-protein kinase OSR1 (OXSR1, Homo sapiens, UniProt O95747)

| SMILES | observed | mode | technique | cells | tested at | endpoint | value |
| --- | --- | --- | --- | --- | --- | --- | --- |
| Cn1c2c(c3ccc(Cl)c(Cl)c31)C(C#N)C1(CCN(C(=O)OC(C)(C)C)CC1)NC2=O (racemic) | thermal stability |  | DSF |  | 10 µM | ΔTm | -0.1 °C |
| CCN1CCN(Cc2ccc(NC(=O)c3ccc(C)c(Oc4ccnc5[nH]ccc45)c3)cc2C(F)(F)F)CC1 | target engagement in cells | inhibitor | chemoproteomics | Huh-7 | 1 µM | inhibition | -64.3% |
| N#CC1(c2ccccn2)CCN(Cc2cc(C(=O)N3CCCC3)c(=O)n3ccccc23)CC1 | cell-free assay |  | competition with immobilised ligand |  | 1 µM | remaining binding | 100% |
| Cc1sc(C(=O)NC2COC2)cc1-n1cc(NC(=O)Nc2c(F)cccc2Cl)cn1 | enzyme activity | inhibitor |  |  | 10 µM | remaining activity | 127% |
| Cc1c(NC(=O)c2cc(C(N)=O)nc3cc(F)ccc23)c(C(F)(F)F)nn1Cc1ccc(C(C)(C)C)cc1 | cell-free assay |  | competition with immobilised ligand |  | 1 µM | remaining binding | 100% |
| O=C1Nc2ccc(Cl)cc2C1=Cc1cc(Cl)c(O)c(Cl)c1 | cell-free assay |  |  |  | 0.5 µM | remaining signal | 91.6% |
| COc1cc(/C=C/C(=O)CC(=O)/C=C/c2ccc(O)c(OC)c2)ccc1O | enzyme activity | inhibitor |  |  | 1 µM | activity vs control | 104% |
| Cc1ccc(C(=O)Nc2ccc(CN3CCN(C)CC3)c(C(F)(F)F)c2)cc1C#Cc1cnc2cccnn12 | enzyme activity | inhibitor |  |  | 23.5 nM | remaining activity | 96% |
| Cn1c2c(c3ccc(Cl)c(Cl)c31)C(C#N)C1(CCCC1)NC2=O (centres unmarked) | thermal stability |  | DSF |  | 10 µM | ΔTm | -0.1 °C |
| CCS(=O)(=O)c1cc2cc(C[C@@](O)(CC(C)(C)c3ccc(F)cc3C(N)=O)C(F)(F)F)[nH]c2cn1 | cell-free assay |  | competition with immobilised ligand |  | 1 µM | remaining binding | 88% |
| CCN1CCC2(CC1)NC(=O)c1c(c3ccc(Cl)c(Cl)c3n1C)C2C#N (racemic) | thermal stability |  | DSF |  | 10 µM | ΔTm | 0 °C |
| CCc1ccccc1C(=O)Nc1n[nH]c2c(C)c(F)c(C3C(C#N)=C(C)N(C)C(C)=C3C#N)cc12 | cell-free assay |  | competition with immobilised ligand |  | 1 µM | remaining binding | 100% |
| O=C(Nc1cnn(-c2csc(C(=O)NC3COC3)c2)c1)Nc1c(F)cccc1Cl | enzyme activity | inhibitor |  |  | 5 µM | remaining activity | 96.5% |
| CCCCNc1ncc2c(-c3ccc(F)cc3)nn(C[C@H]3CC[C@H](N)CC3)c2n1 | target engagement in cells | inhibitor | chemoproteomics |  | 20 mM | inhibition | 8.2% |
| Cn1c2c(c3ccc(Cl)c(Cl)c31)C(C#N)C(C)(C)NC2=O (centres unmarked) | thermal stability |  | DSF |  | 10 µM | ΔTm | -0.1 °C |
| Cc1ccc(Nc2nccc(N(C)c3ccc4c(C)n(C)nc4c3)n2)cc1S(N)(=O)=O | enzyme activity | inhibitor |  |  | 0.5 µM | remaining activity | 103% |
| COCCOc1nc(-c2ccc(Cl)nc2)nc2c1CN(C(=O)c1ncn3ccccc13)CC2 | cell-free assay |  | competition with immobilised ligand |  | 0.1 µM | remaining binding | 100% |
| COc1cc(Nc2cnc(C#N)c(O[C@H](C)CN(C)C)n2)ncc1-c1cnn(C)c1 | enzyme activity | inhibitor | radiometric |  | 1 µM | remaining activity | 115% |
| O=C(NS(=O)(=O)c1ccc(NCC2CCOCC2)c([N+](=O)[O-])c1)c1ccc(N2CCN(Cc3ccc(C(F)(F)F)cc3-c3ccc(Cl)cc3)CC2)cc1Oc1cnc2[nH]ccc2c1 | cell-free assay |  | competition with immobilised ligand |  | 1 µM | remaining binding | 83% |
| FC(F)(F)Oc1cccc(-c2cnc3ccc(-c4ccncc4)nn23)c1 | enzyme activity | inhibitor | radiometric |  | 5 µM | activity vs control | 104% |
| Cn1c2c(c3ccc(Cl)c(Cl)c31)C(C#N)C1(CCNCC1)NC2=O (racemic) | thermal stability |  | DSF |  | 10 µM | ΔTm | -0.1 °C |
| Cn1cc(Cl)c2c(Oc3c(F)cc(Nc4cc(Cl)nc(N)n4)cc3F)ccnc21 | cell-free assay |  | competition with immobilised ligand |  | 0.1 µM | remaining binding | 93% |
| O=C1NC(=O)c2cc(Nc3ccc(F)cc3)c(Nc3ccc(F)cc3)cc21 | cell-free assay |  |  |  | 0.5 µM | remaining signal | 101% |
| O=C1NC(c2ccccn2)Sc2ccccc21 (centres unmarked) | cell-free assay |  | competition with immobilised ligand |  | 1 µM | remaining binding | 100% |
| N#CC1c2c([nH]c3c(Cl)c(Cl)ccc23)C(=O)NC12CCCCC2 (racemic) | thermal stability |  | DSF |  | 10 µM | ΔTm | 0.1 °C |
| Cc1ccc(NC(=O)c2ccc(CN3CCN(C)CC3)cc2)cc1Nc1nc(-c2cccnc2)cs1 | cell-free assay |  |  |  | 0.5 µM | remaining signal | 95.6% |
